# Measured values taken from ChEMBL document CHEMBL1141114, “Adenosine kinase inhibitors. 5. Synthesis, enzyme inhibition, and analgesic activity of diaryl-erythro-furanosyltubercidin analogues” (J Med Chem, 2005).
# Assays:
# Rattus norvegicus [1] = assay: Percent inhibition of the licking and biting behavior in response to formalin injection at a dose of 20 mg/Kg when given orally in rat by formalin paw assay; (n=6); assay type: functional; settings: po
# Procedure, shortened: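 Rats got 20 mg/kg orally in PEG 400 vehicle 2 h before intraplantar formalin, n = 6. Activity is expressed as % inhibition of licking and biting behaviour.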
# Adenosine kinase = Adenosine kinase (Homo sapiens, UniProt P55263); assay: Inhibitory concentration against human recombinant adenosine kinase using [14C]AMP as radioligand
# [2] = Plasma clearance at a dose of 3 mg/Kg in dog when given orally; assay type: ADME, organism-based, Canis lupus familiaris; settings: po
# Procedure, shortened: (§1)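 Rats and dogs, n = 3 per group. Oral dosing at 3 mg/kg as a suspension in 0.1% methylcellulose; intravenous dosing at 1 mg/kg as a solution in 75% PEG 400/25% saline. Plasma sampled at 0.25, 0.5, 1, 2, 4, 8 and 24 h and drug levels measured by HPLC. […] Parameters reported as mean ± S.D.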
# [3] = Bioavailability at a dose of 3 mg/Kg in dog when given orally; assay type: ADME, organism-based, Canis lupus familiaris; settings: in vivo, po; procedure, shortened: as §1
# [4] = Bioavailability at a dose of 3 mg/Kg in rat when given orally; assay type: ADME, organism-based; settings: in vivo, po; procedure, shortened: as §1
# [5] = Plasma clearance at a dose of 1 mg/kg in dog when given i.v.; assay type: ADME, organism-based, Canis lupus familiaris; parameters: dose 1 mg/kg, route intravenous; settings: iv; procedure, shortened: as §1
# [6] = Plasma clearance at a dose of 1 mg/Kg in rat when given i.v.; assay type: ADME, organism-based; settings: iv; procedure, shortened: as §1
# [7] = Time required to be halved at a dose of 1 mg/kg in dog when given i.v.; assay type: ADME, organism-based, Canis lupus familiaris; parameters: dose 1 mg/kg, route intravenous; settings: in vivo, iv; procedure, shortened: as §1
# [8] = Time required to be halved at a dose of 1 mg/Kg in rat when given i.v.; assay type: ADME, organism-based; settings: in vivo, iv; procedure, shortened: as §1
# [9] = Time required to be halved at a dose of 3 mg/Kg in dog when given orally; assay type: ADME, organism-based, Canis lupus familiaris; settings: in vivo, po; procedure, shortened: as §1
# [10] = Time required to be halved at a dose of 3 mg/Kg in rat when given orally; assay type: ADME, organism-based; settings: in vivo, po; procedure, shortened: as §1
# [11] = Plasma clearance at a dose of 3 mg/Kg in rat when given orally; assay type: ADME, organism-based; settings: po; procedure, shortened: as §1
# [12] = Distributed volume at a dose of 1 mg/kg in dog when given i.v.; assay type: ADME, organism-based, Canis lupus familiaris; parameters: dose 1 mg/kg, route intravenous; settings: in vivo, iv; procedure, shortened: as §1
# [13] = Distributed volume at a dose of 1 mg/Kg in rat when given i.v.; assay type: ADME, organism-based; settings: in vivo, iv; procedure, shortened: as §1
# [14] = Distributed volume at a dose of 3 mg/Kg in dog when given orally; assay type: ADME, organism-based, Canis lupus familiaris; settings: in vivo, po; procedure, shortened: as §1
# [15] = Distributed volume at a dose of 3 mg/Kg in rat when given orally; assay type: ADME, organism-based; settings: in vivo, po; procedure, shortened: as §1
# [16] = Area under the plot of plasma concentration at a dose of 1 mg/kg in dog when given i.v.; assay type: ADME, organism-based, Canis lupus familiaris; parameters: dose 1 mg/kg, route intravenous; settings: iv, read-out: AUC 0-24h; procedure, shortened: as §1
# [17] = Area under the plot of plasma concentration at a dose of 1 mg/Kg in rat when given i.v.; assay type: ADME; settings: iv; procedure, shortened: as §1
# [18] = Area under the plot of plasma concentration at a dose of 3 mg/Kg in dog when given orally; assay type: ADME, Canis lupus familiaris; settings: po, read-out: AUC 0-24h; procedure, shortened: as §1
# [19] = Area under the plot of plasma concentration at a dose of 3 mg/Kg in rat when given orally; assay type: ADME; settings: po; procedure, shortened: as §1
# [20] = Maximum time to achieve plasma concentration at a dose of 3 mg/Kg in dog when given orally; assay type: ADME, organism-based, Canis lupus familiaris; settings: po; procedure, shortened: as §1
# [21] = Maximum time to achieve plasma concentration at a dose of 3 mg/Kg in rat when given orally; assay type: ADME, organism-based; settings: po; procedure, shortened: as §1
# Rattus norvegicus [22] = assay: Effective dose for the […] effect measured after 2 hr when given orally in rat by rotarod assay.; assay type: functional; settings: po
# Procedure, shortened: (§2)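 Fasted male SD rats (90–110 g) were dosed orally at 10–300 mg/kg in 0.1% MC. They were first trained to walk on a rotarod at 5 rpm for 150 s. Walking time, as a measure of sedation and ataxia, was recorded at 0, 0.5, 1, 2 and 5 h after dosing, with a 150 s cutoff.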
# Rattus norvegicus [23] = assay: Effective dose for the […] effect measured after 5 h when given orally in rat by rotarod assay.; assay type: functional; settings: po; procedure, shortened: as §2
# Rattus norvegicus [24] = assay: Effective dose for the analgesic effect measured at 3 hr after administration when given orally by hot plate assay; (n=6); assay type: functional; settings: po
# Procedure, shortened: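 Fasted male SD rats (150–200 g) were gavaged with vehicle or graded doses. Hind-paw lick latency on a 50 °C hot plate (60 s max) was measured before dosing and at 0.5–4 h after.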
# Rattus norvegicus [25] = assay: Effective dose of the licking and biting behavior in response to formalin injection at a dose of 20 mg/Kg when given orally in rat by formalin paw assay; (n=6); assay type: functional; settings: po
# [26] = Maximum plasma concentration at a dose of 1 mg/kg in dog when given i.v.; assay type: ADME, organism-based, Canis lupus familiaris; parameters: dose 1 mg/kg, route intravenous; settings: iv; procedure, shortened: as §1
# [27] = Maximum plasma concentration at a dose of 1 mg/Kg in rat when given i.v.; assay type: ADME, organism-based; parameters: dose 1 mg/Kg, route intravenous; settings: iv; procedure, shortened: as §1
# [28] = Maximum plasma concentration at a dose of 3 mg/Kg in dog when given orally; assay type: ADME, organism-based, Canis lupus familiaris; parameters: dose 3 mg/Kg, route oral; settings: po; procedure, shortened: as §1
# [29] = Maximum plasma concentration at a dose of 3 mg/Kg in rat when given orally; assay type: ADME, organism-based; parameters: dose 3 mg/Kg, route oral; settings: po; procedure, shortened: as §1
# Monkey = assay: Effective dose for the analgesic effect measured after bradykinin injection when given orally by marmoset monkey bradykinin-induced licking; (n=6); assay type: functional; settings: po
# Procedure, shortened: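 Six male marmosets (Callithrix jacchus, 250–340 g) got 0.3, 3, 10 or 30 mg/kg po, or 0.1% MC vehicle. At 60 min, 100 μL of 1 mM bradykinin in saline was injected intraplantar, alternating feet. Pain behaviour was scored 0–3 every 15 s for 15 min from video. Sessions were 2 weeks apart.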
# Rattus norvegicus [30] = assay: Effective dose for the analgesic effect measured after carrageenan injection when given orally by carrageenan-induced mechanical hyperalgesia test; assay type: functional; settings: po
# Procedure, shortened: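 Fasted male SD rats (100–120 g) were dosed orally with 1, 3 or 10 mg/kg in 0.1% MC 1 h before intraplantar carrageenan (1%, 100 μL/paw). Mechanical hyperalgesia was read by Randall-Selitto analgesimeter at 3, 4 and 5 h after carrageenan.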
# Rattus norvegicus [31] = assay: Percent inhibition of the analgesic effect measured after carrageenan injection at a dose of 20 mg/Kg therapeutic when given orally by carrageenan-induced thermal hyperalgesia test; assay type: functional
# Procedure, shortened: (§3)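 Fasted male SD rats (160–180 g) were injected in the right hind plantar paw with lambda carrageenan (2 mg in 100 μL). They were gavaged with 20 mg/kg or vehicle (PEG400/0.2% Tween/5% propylene glycol), either 0.5 h before (prophylactic) or 2 h after (therapeutic) carrageenan. Hargreaves heat withdrawal was measured in the inflamed and control paws at 3.5–4.5 h.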
# Rattus norvegicus [32] = assay: Percent inhibition of the analgesic effect measured after carrageenan injection at a dose of 20 mg/Kg prophylactic when given orally by carrageenan-induced thermal hyperalgesia test; assay type: functional; procedure, shortened: as §3
# Adenosine kinase, sequence (P55263 whole entry): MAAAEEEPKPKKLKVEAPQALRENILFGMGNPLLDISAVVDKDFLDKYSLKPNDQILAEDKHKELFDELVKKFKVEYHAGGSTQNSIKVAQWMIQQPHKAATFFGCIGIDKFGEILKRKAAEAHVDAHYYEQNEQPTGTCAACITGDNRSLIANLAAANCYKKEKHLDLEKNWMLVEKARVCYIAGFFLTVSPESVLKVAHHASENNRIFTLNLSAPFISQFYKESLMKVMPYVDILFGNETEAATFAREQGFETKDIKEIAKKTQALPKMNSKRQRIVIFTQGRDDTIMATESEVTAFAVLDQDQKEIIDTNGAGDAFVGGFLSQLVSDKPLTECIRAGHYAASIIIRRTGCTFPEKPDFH
smiles,measurement,setting,value
C[C@H]1O[C@@H](n2cc(-c3ccccc3)c3c(Nc4ccc(F)cc4)ncnc32)[C@H](O)[C@@H]1O,inhibition in vivo at 20 mg/kg,Rattus norvegicus [1],59%
CCOc1ccc(-c2cn([C@@H]3OC[C@@H](O)[C@H]3O)c3ncnc(Nc4ccc(C#N)cc4)c23)cc1,IC50,Adenosine kinase,2 nM
same,inhibition in vivo at 20 mg/kg,Rattus norvegicus [1],84%
O[C@@H]1[C@H](O)CO[C@H]1n1cc(-c2ccccc2)c2c(Nc3ccc4c(c3)OCCO4)ncnc21,IC50,Adenosine kinase,4 nM
same,inhibition in vivo at 20 mg/kg,Rattus norvegicus [1],80%
CCOc1ccc(Nc2ncnc3c2c(-c2ccccc2)cn3[C@@H]2OC[C@@H](O)[C@H]2O)cc1,IC50,Adenosine kinase,3 nM
same,inhibition in vivo at 20 mg/kg,Rattus norvegicus [1],41%
O[C@@H]1[C@H](O)CO[C@H]1n1cc(-c2ccccc2)c2c(Nc3ccc(Br)cc3)ncnc21,IC50,Adenosine kinase,5 nM
same,inhibition in vivo at 20 mg/kg,Rattus norvegicus [1],33%
O[C@@H]1[C@H](O)CO[C@H]1n1cc(-c2ccccc2)c2c(Nc3ccccc3)ncnc21,IC50,Adenosine kinase,4 nM
same,inhibition in vivo at 20 mg/kg,Rattus norvegicus [1],78%
CC1(C)O[C@@H](n2cc(-c3ccccc3)c3c(Nc4ccccc4)ncnc32)[C@H](O)[C@@H]1O,IC50,Adenosine kinase,4000 nM
CCOc1cccc(Nc2ncnc3c2c(-c2ccccc2)cn3[C@@H]2OC[C@@H](O)[C@H]2O)c1,IC50,Adenosine kinase,2 nM
same,inhibition in vivo at 20 mg/kg,Rattus norvegicus [1],76%
O[C@H]1[C@H](n2cc(-c3ccccc3)c3c(Nc4ccc(F)cc4)ncnc32)OC2(CC2)[C@H]1O,IC50,Adenosine kinase,0.3 nM
Nc1ncnc2c1c(I)cn2[C@@H]1OC[C@@H](O)[C@H]1O,IC50,Adenosine kinase,6 nM
N#Cc1ccc(Nc2ncnc3c2c(-c2ccc(Cl)cc2)cn3[C@@H]2OC[C@@H](O)[C@H]2O)cc1,IC50,Adenosine kinase,7 nM
same,inhibition in vivo at 20 mg/kg,Rattus norvegicus [1],75%
Nc1cccc(-c2cn([C@@H]3OC[C@@H](O)[C@H]3O)c3ncnc(Nc4ccc(F)cc4)c23)c1,IC50,Adenosine kinase,10 nM
same,inhibition in vivo at 20 mg/kg,Rattus norvegicus [1],31%
O[C@@H]1[C@H](O)CO[C@H]1n1cc(-c2ccccc2)c2c(Nc3ccc(F)cc3)ncnc21,IC50,Adenosine kinase,6 nM
same,CL/F,[2],6.67 mL/min/kg
same,bioavailability,[3],60%
same,bioavailability,[4],61.2%
same,clearance,[5],6.67 mL/min/kg
same,clearance,[6],21.7 mL/min/kg
same,half-life,[7],3.9 h
same,half-life,[8],3.2 h
same,half-life,[9],4 h
same,half-life,[10],3 h
same,CL/F,[11],25 mL/min/kg
same,Vd,[12],2 L/kg
same,Vd,[13],6.9 L/kg
same,Vd,[14],2.2 L/kg
same,Vd,[15],6.2 L/kg
same,AUC,[16],2970 ng·h/mL
same,AUC0-8h,[17],785 ng·h/mL
same,AUC,[18],5340 ng·h/mL
same,AUC0-8h,[19],1440 ng·h/mL
same,Tmax,[20],1.6 h
same,Tmax,[21],3.5 h
same,ED50,Rattus norvegicus [22],21.7 mg/kg
same,ED50,Rattus norvegicus [23],11.9 mg/kg
same,ED50,Rattus norvegicus [24],16 mg/kg
same,inhibition in vivo at 20 mg/kg,Rattus norvegicus [1],76%
same,ED50,Rattus norvegicus [25],3.6 mg/kg
same,Cmax,[26],585 ng/mL
same,Cmax,[27],523 ng/mL
same,Cmax,[28],628 ng/mL
same,Cmax,[29],135 ng/mL
same,ED50,Monkey,3.8 mg/kg
same,ED50,Rattus norvegicus [30],2.4 mg/kg
same,Inhibition,Rattus norvegicus [31],99%
same,Inhibition,Rattus norvegicus [32],151%
Cc1ccccc1-c1cn([C@@H]2OC[C@@H](O)[C@H]2O)c2ncnc(Nc3ccc4c(c3)OCCO4)c12,IC50,Adenosine kinase,1 nM
same,inhibition in vivo at 20 mg/kg,Rattus norvegicus [1],99%
CCOc1ccc(-c2cn([C@@H]3OC[C@@H](O)[C@H]3O)c3ncnc(Nc4ccccc4OC)c23)cc1,IC50,Adenosine kinase,5.3 nM
same,inhibition in vivo at 20 mg/kg,Rattus norvegicus [1],16%
Nc1ncnc2c1c(I)cn2[C@@H]1OC2(CC2)[C@@H](O)[C@H]1O,IC50,Adenosine kinase,600 nM
